The structures appear in SMILES notation. Active and inactive are the calls of the source. The rule behind the calls is not given here. Starred links: 1 amine or outer side, 2 acyl side, 3 side chain; linkers in the order of their positions; H or OH if unused. Positions of bridges follow the written chain, without caps; N, C: chain ends. Non-standard residues stand in square brackets, D forms with d. Residues, ends and D or L forms follow the SMILES beside them. Chains are numbered I, II in the order given. Actinocin(1to9) = Cc1c2oc3c(C)ccc(C(=O)[*:2])c3nc-2c(C(=O)[*:1])c(N)c1=O; NMeV = CN[C@H](C(=O)O)C(C)C; Sar = CNCC(=O)O

The source of these data is ChEMBL document CHEMBL3244282, “Synthesis and evaluation of bis-dipeptide and bis-tripeptide analogues of actinomycin D” (1978).

One test relates to P388. In words: Antitumor activity against mouse P388 cells allografted in CD2F1 mouse assessed as increase in life span at 25 mg/kg administered daily for 9 days. It is filed as functional. In a few lines:
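P-388 leukaemia in CD2F1 mice, screened by the NCI Drug Research and Development Program. Dosing was by daily injection for 9 days, up to 25 mg/kg per injection. The read-out was increased life span (ILS), with ILS >25% taken as the minimum for activity.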

The subject of test [1] is Calf thymus DNA. In words: Binding affinity to calf thymus DNA assessed as hypochromic shift after 30 mins by spectral analysis. It is filed as nucleic-acid assay. The note with it: Bos taurus.
Test [2] has as its system Calf thymus DNA. In words: Binding affinity to calf thymus DNA assessed as bathochromic shift after 30 mins by spectral analysis. In kind it is nucleic-acid assay. Conditions: Bos taurus.
The subject of test [3] is Calf thymus DNA. In words: Binding affinity to calf thymus DNA assessed as isosbestic point after 30 mins by spectral analysis. Conditions: Bos taurus. In kind it is nucleic-acid assay.
The test system of test [4] is Bacillus spizizenii. In words: Antibacterial activity against Bacillus subtilis ATCC 6633 at 40 ug/ml by cup-plate diffusion assay. Conditions: read-out: IZ. In kind it is functional. In a few lines:
(§1)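 Cup-plate agar diffusion with 6-mm stainless steel cylinders on nutrient agar seeded with B. subtilis ATCC 6633, incubated at 37 °C. Activity is read as the zone of inhibition, compared with actinomycin D standards. On repeat assays, test concentrations were adjusted to give zones of roughly the same size as the standards.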

For test [5], the system named is Bacillus spizizenii. In words: Antibacterial activity against Bacillus subtilis ATCC 6633 at 40 ug/ml by cup-plate diffusion assay relative to actinomycin D. In kind it is functional. Summed up:
as §1

Test [6] has as its system Calf thymus DNA. In words: Binding affinity to calf thymus DNA at DNA/drug ratio of 12:1 after 30 mins by ultracentrifugation method. It is filed as nucleic-acid assay. Conditions: Bos taurus. In a few lines: (§2)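 Drug at about 5×10^-6 M with calf thymus DNA at 0, 1.94, 2.27, 3.35 and 9.45×10^-5 M in pH 7.00 1 M NaCl–0.008 M Tris buffer, equilibrated 30 min, then spun at 150 000g for 6 h at 25 °C. Free drug was measured in the supernatant. Bound drug was measured by dissolving the pellet in 50% DMF and reading A443 against drug in 50% DMF. Repeated at varied drug/DNA ratios.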

Test [7] concerns Bacillus spizizenii. In words: Antibacterial activity against Bacillus subtilis ATCC 6633 at 5 ug/ml by cup-plate diffusion assay. In kind it is functional. The note with it: read-out: IZ. In a few lines:
as §1

Test [8] concerns Bacillus spizizenii. In words: Antibacterial activity against Bacillus subtilis ATCC 6633 at 2.50 ug/ml by cup-plate diffusion assay. In kind it is functional. The note with it: read-out: IZ. Summed up:
as §1

Test [9] concerns Bacillus spizizenii. In words: Antibacterial activity against Bacillus subtilis ATCC 6633 at 1.25 ug/ml by cup-plate diffusion assay. In kind it is functional. The note with it: read-out: IZ. In a few lines: as §1
Test [10] concerns Bacillus spizizenii. In words: Antibacterial activity against Bacillus subtilis ATCC 6633 at 3.85 ug/ml by cup-plate diffusion assay. In kind it is functional. The note with it: read-out: IZ. In a few lines: as §1
Test [11] relates to Bacillus spizizenii. In words: Antibacterial activity against Bacillus subtilis ATCC 6633 at 2.35 ug/ml by cup-plate diffusion assay. Conditions: read-out: IZ. It is filed as functional. Summed up: as §1
Test [12] has as its system Bacillus spizizenii. In words: Antibacterial activity against Bacillus subtilis ATCC 6633 at 0.65 ug/ml by cup-plate diffusion assay. Conditions: read-out: IZ. It is filed as functional. Summed up: as §1
The test system of test [13] is Calf thymus DNA. In words: Binding affinity to calf thymus DNA assessed as reduction in absorbance after 30 mins by spectral analysis. It is filed as nucleic-acid assay. Also on record: scale not given: the % may be the effect or the level left. Conditions: Bos taurus.
In test [14] the test system is Calf thymus DNA. In words: Binding affinity to calf thymus DNA at DNA/drug ratio of 25:1 after 30 mins by ultracentrifugation method. Conditions: Bos taurus. In kind it is nucleic-acid assay. Summed up:
as §2

Test [15] concerns Calf thymus DNA. In words: Binding affinity to calf thymus DNA after 30 mins by ultracentrifugation method. In kind it is nucleic-acid assay. The note with it: Bos taurus. In a few lines: as §2

Take `COC(=O)[C@@H]1CCCN1C(=O)[C@H](NC(=O)[C@@H](NC(=O)c1c2nc3c(C(=O)N[C@H](C(=O)N[C@@H](C(=O)N4CCC[C@H]4C(=O)OC)C(C)C)[C@@H](C)O)ccc(C)c3oc-2c(C)c(=O)c1N)[C@@H](C)O)C(C)C`: the Activity result in the test on P388 was “<=25%”. Further, the result in the test with Calf thymus DNA [1], with Calf thymus DNA [2] and with Calf thymus DNA [3] was inactive.

Turning to `Cc1c2oc3c(C)ccc(C(=O)N[C@H](C(=O)N[C@@H](C(=O)NCCO)C(C)C)[C@@H](C)O)c3nc-2c(C(=O)N[C@H](C(=O)N[C@@H](C(=O)NCCO)C(C)C)[C@@H](C)O)c(N)c1=O`, the Activity entry in the test with P388 is “<=25%”. In addition, the outcome in the test with Calf thymus DNA [1], in the test on Calf thymus DNA [2] and in the test on Calf thymus DNA [3] was inactive.

Take `Cc1c2oc3c(C)ccc(C(=O)N[C@H](C(=O)N[C@@H](C(=O)O)C(C)C)[C@@H](C)O)c3nc-2c(C(=O)N[C@H](C(=O)N[C@@H](C(=O)O)C(C)C)[C@@H](C)O)c(N)c1=O`: the zone of inhibition at 40 µg/mL with Bacillus spizizenii [4] is 14.3 mm. Further, in the test with Bacillus spizizenii [5], the Ratio was found to be 5.3. For the same compound, in the test on P388, the Activity result was “<=25%”. Moreover, the outcome in the test on Calf thymus DNA [1], in the test on Calf thymus DNA [2] and with Calf thymus DNA [3] was inactive.

Turning to `CNC(=O)[C@H](NC(=O)[C@@H](NC(=O)c1c2nc3c(C(=O)N[C@H](C(=O)N[C@@H](C(=O)NC)C(C)C)[C@@H](C)O)ccc(C)c3oc-2c(C)c(=O)c1N)[C@@H](C)O)C(C)C`, the zone of inhibition at 40 µg/mL with Bacillus spizizenii [4] is 8.5 mm. The Ratio in the test on Bacillus spizizenii [5] came out at 1.1. Also, the Activity result in the test on P388 was “<=25%”; with Calf thymus DNA [6] it was 17%. Besides, the outcome with Calf thymus DNA [1], in the test on Calf thymus DNA [2] and in the test on Calf thymus DNA [3] was inactive.

Regarding `Cc1c2oc3c(C)ccc(C(=O)N[C@@H]4C(=O)N[C@H](C(C)C)C(=O)N5CCC[C@H]5C(=O)N(C)CC(=O)N(C)[C@@H](C(C)C)C(=O)O[C@@H]4C)c3nc-2c(C(=O)N[C@@H]2C(=O)N[C@H](C(C)C)C(=O)N3CCC[C@H]3C(=O)N(C)CC(=O)N(C)[C@@H](C(C)C)C(=O)O[C@@H]2C)c(N)c1=O` [DACTINOMYCIN] (I: T[dV]P[Sar][NMeV] / II: T[dV]P[Sar][NMeV]; ester I:1-I:C, II:1-II:C; linker I:N-II:N via Actinocin(1to9)), the zone of inhibition at 5 µg/mL with Bacillus spizizenii [7] was 18.2 mm. In addition, in the test with Bacillus spizizenii [8], the zone of inhibition at 2.5 µg/mL amounted to 14.5 mm. Further, the zone of inhibition at 1.25 µg/mL with Bacillus spizizenii [9] was found to be 11.1 mm. For the same compound, the zone of inhibition at 3.85 µg/mL in the test on Bacillus spizizenii [10] was 16.6 mm. Moreover, the zone of inhibition at 2.35 µg/mL in the test on Bacillus spizizenii [11] was 14.3 mm. For the same compound, in the test with Bacillus spizizenii [12], the zone of inhibition at 0.65 µg/mL is 8.5 mm. Moreover, the Activity entry in the test on P388 was “<=25%”; with Calf thymus DNA [13] it was 30%; with Calf thymus DNA [14] it was 85%; with Calf thymus DNA [6], 70%. Also, the result in the test on Calf thymus DNA [1], in the test with Calf thymus DNA [2] and in the test with Calf thymus DNA [3] was Active. This compound returned a Ka with Calf thymus DNA [15] of 1.56 ×10⁶ /M.

On to `COC(=O)[C@@H]1CC(=O)CN1C(=O)[C@H](NC(=O)[C@@H](NC(=O)c1c2nc3c(C(=O)N[C@H](C(=O)N[C@@H](C(=O)N4CC(=O)C[C@H]4C(=O)OC)C(C)C)[C@@H](C)O)ccc(C)c3oc-2c(C)c(=O)c1N)[C@@H](C)O)C(C)C`, for which the Activity entry in the test on P388 is reported as “<=25%”. Besides, the outcome in the test on Calf thymus DNA [1], in the test on Calf thymus DNA [2] and in the test with Calf thymus DNA [3] was inactive.

Turning to `Cc1c2oc3c(C)ccc(C(=O)N[C@H](C(=O)N[C@@H](C(=O)NN)C(C)C)[C@@H](C)O)c3nc-2c(C(=O)N[C@H](C(=O)N[C@@H](C(=O)NN)C(C)C)[C@@H](C)O)c(N)c1=O`, the Activity entry in the test with P388 was “<=25%”. In addition, the result in the test on Calf thymus DNA [1], in the test on Calf thymus DNA [2] and in the test with Calf thymus DNA [3] was inactive.

For the compound `COC(=O)[C@H](NC(=O)[C@@H](NC(=O)c1c2nc3c(C(=O)N[C@H](C(=O)N[C@@H](C(=O)OC)C(C)C)[C@@H](C)OC(C)=O)ccc(C)c3oc-2c(C)c(=O)c1N)[C@@H](C)OC(C)=O)C(C)C`, the Activity entry in the test on P388 is given as “<=25%”. Also, the outcome with Calf thymus DNA [1], in the test with Calf thymus DNA [2] and in the test with Calf thymus DNA [3] was inactive.

Turning to `COC(=O)[C@H](NC(=O)[C@@H](NC(=O)c1c2nc3c(C(=O)N[C@H](C(=O)N[C@@H](C(=O)OC)C(C)C)[C@@H](C)O)ccc(C)c3oc-2c(C)c(=O)c1N)[C@@H](C)O)C(C)C`, the zone of inhibition at 40 µg/mL in the test on Bacillus spizizenii [4] was determined as 16.6 mm. The Ratio with Bacillus spizizenii [5] was 9.6. Moreover, the Activity result was “<=25%” in the test on P388, 10% with Calf thymus DNA [13] and 30% in the test with Calf thymus DNA [14]. The outcome in the test on Calf thymus DNA [1], in the test with Calf thymus DNA [2] and in the test with Calf thymus DNA [3] was inactive.
